Test results taken from ChEMBL document CHEMBL4765273 (Eur J Med Chem, 2020).

Tested on: Influenza A virus
Test: Antiviral activity against Influenza A virus (A/Duck/Guangdong/674/2014 (H5N6)) group-2 infected in chicken embryo fibroblast assessed as reduction in viral infection preincubated for 1 hrs followed by fibroblast infection and measured after 72 hrs by hemagglutination titre method
Type: functional, organism-based
Conditions: not given
Work on `CCC(CC)O[C@@H]1C=C(C(=O)O)C[C@H](NCc2ccc(F)cc2)[C@H]1NC(C)=O` yielded an IC50 of 4.57 µM.
Molecule `CCC(CC)O[C@@H]1C=C(C(=O)O)C[C@H](NCc2cccc(-c3ccsc3)c2)[C@H]1NC(C)=O` has an IC50 of 2.62 µM.
Molecule `CCC(CC)O[C@@H]1C=C(C(=O)O)C[C@H](NCc2ccc(Br)cc2)[C@H]1NC(C)=O` has an IC50 of 1.99 µM.
With `CCC(CC)O[C@@H]1C=C(C(=O)O)C[C@H](NC/C=C/c2ccc(N(C)C)cc2)[C@H]1NC(C)=O` the IC50 was 2.78 µM.
With `CCC(CC)O[C@@H]1C=C(C(=O)O)C[C@H](NC(=O)/C=C/c2ccc(C)cc2)[C@H]1NC(C)=O` the IC50 was > 10 µM.
In the case of `CCC(CC)O[C@@H]1C=C(C(=O)O)C[C@H](NS(=O)(=O)c2ccc(C(C)(C)C)cc2)[C@H]1NC(C)=O`, the IC50 is reported as > 10 µM.
With `CCC(CC)O[C@@H]1C=C(C(=O)O)C[C@H](NS(=O)(=O)c2ccc3ccccc3c2)[C@H]1NC(C)=O` the IC50 was > 10 µM.
`CCC(CC)O[C@@H]1C=C(C(=O)O)C[C@H](NCc2cccc(F)c2)[C@H]1NC(C)=O` showed an IC50 of 3.87 µM.
For `CCC(CC)O[C@@H]1C=C(C(=O)O)C[C@H](NS(=O)(=O)c2ccc(-c3ccccc3)cc2)[C@H]1NC(C)=O`, the IC50 was > 10 µM.

Tested on: Influenza A virus
Test: Antiviral activity against Influenza A virus (A/goose/Guangdong/SH7/2013(H5N1)) group-1 infected in chicken embryo fibroblast assessed as reduction in viral infection preincubated for 1 hrs followed by fibroblast infection and measured after 72 hrs by hemagglutination titre method
Type: functional, organism-based
Conditions: not given
In the case of `CCC(CC)O[C@@H]1C=C(C(=O)O)C[C@H](NCc2ccc(F)cc2)[C@H]1NC(C)=O`, the IC50 is reported as > 10 µM.
For `CCC(CC)O[C@@H]1C=C(C(=O)O)C[C@H](NCc2ccc(Br)cc2)[C@H]1NC(C)=O`, the IC50 was 2.53 µM.
For `CCC(CC)O[C@@H]1C=C(C(=O)O)C[C@H](NC/C=C/c2ccc(N(C)C)cc2)[C@H]1NC(C)=O`, the IC50 was 1.29 µM.
With `CCC(CC)O[C@@H]1C=C(C(=O)O)C[C@H](NC(=O)/C=C/c2ccc(C)cc2)[C@H]1NC(C)=O` the IC50 was > 10 µM.
With `CCC(CC)O[C@@H]1C=C(C(=O)O)C[C@H](NS(=O)(=O)c2ccc(C(C)(C)C)cc2)[C@H]1NC(C)=O` the IC50 was > 10 µM.
For `CCC(CC)O[C@@H]1C=C(C(=O)O)C[C@H](NS(=O)(=O)c2ccc3ccccc3c2)[C@H]1NC(C)=O`, the IC50 was > 10 µM.
In the case of `CCC(CC)O[C@@H]1C=C(C(=O)O)C[C@H](NCc2cccc(F)c2)[C@H]1NC(C)=O`, the IC50 is reported as > 10 µM.
With `CCC(CC)O[C@@H]1C=C(C(=O)O)C[C@H](NS(=O)(=O)c2ccc(-c3ccccc3)cc2)[C@H]1NC(C)=O` the IC50 was > 10 µM.

Tested on: Influenza A virus
Test: Antiviral activity against Influenza A virus (A/chicken/Hebei/LZF/ 2014(H5N2)) group-2 infected in chicken embryo fibroblast assessed as reduction in viral infection preincubated for 1 hrs followed by fibroblast infection and measured after 72 hrs by hemagglutination titre method
Type: functional, organism-based
Conditions: not given
In the case of `CCC(CC)O[C@@H]1C=C(C(=O)O)C[C@H](NCc2ccc(F)cc2)[C@H]1NC(C)=O`, the IC50 is reported as 0.11 µM.
In the case of `CCC(CC)O[C@@H]1C=C(C(=O)O)C[C@H](NCc2cccc(-c3ccsc3)c2)[C@H]1NC(C)=O`, the IC50 is reported as 0.07 µM.
Molecule `CCC(CC)O[C@@H]1C=C(C(=O)O)C[C@H](NCc2ccc(Br)cc2)[C@H]1NC(C)=O` has an IC50 of 0.11 µM.
`CCC(CC)O[C@@H]1C=C(C(=O)O)C[C@H](NC/C=C/c2ccc(N(C)C)cc2)[C@H]1NC(C)=O` showed an IC50 of 0.065 µM.
For `CCC(CC)O[C@@H]1C=C(C(=O)O)C[C@H](NC(=O)/C=C/c2ccc(C)cc2)[C@H]1NC(C)=O`, the IC50 was > 10 µM.
With `CCC(CC)O[C@@H]1C=C(C(=O)O)C[C@H](NS(=O)(=O)c2ccc(C(C)(C)C)cc2)[C@H]1NC(C)=O` the IC50 was > 10 µM.
For `CCC(CC)O[C@@H]1C=C(C(=O)O)C[C@H](NS(=O)(=O)c2ccc3ccccc3c2)[C@H]1NC(C)=O`, the IC50 was > 10 µM.
For `CCC(CC)O[C@@H]1C=C(C(=O)O)C[C@H](NCc2cccc(F)c2)[C@H]1NC(C)=O`, the IC50 was 0.14 µM.
With `CCC(CC)O[C@@H]1C=C(C(=O)O)C[C@H](NS(=O)(=O)c2ccc(-c3ccccc3)cc2)[C@H]1NC(C)=O` the IC50 was > 10 µM.

Tested on: not listed separately
Test: Cytotoxicity against chicken embryo fibroblast assessed as reduction in cell viability after 48 hrs by CCK8 assay
Design: species or system Gallus gallus
Conditions: chicken embryo fibroblasts
Outline: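 Chicken embryo fibroblasts (1×10^5 cells/mL) were cultured 24 h at 37°C, 5% CO2, washed with serum-free DMEM, then exposed to 2-fold serial compound dilutions in 1% FBS DMEM for 48 h. CCK-8 in 1% FBS DMEM was added for 90 min and absorbance read at 450 nm. CC50 was obtained by curve fitting. Blank and cell controls were included.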
With `CCC(CC)O[C@@H]1C=C(C(=O)O)C[C@H](NCc2ccc(F)cc2)[C@H]1NC(C)=O` the CC50 at 48 h was > 200 µM.
With `CCC(CC)O[C@@H]1C=C(C(=O)O)C[C@H](NCc2cccc(-c3ccsc3)c2)[C@H]1NC(C)=O` the CC50 at 48 h was > 200 µM.
For `CCC(CC)O[C@@H]1C=C(C(=O)O)C[C@H](NCc2ccc(Br)cc2)[C@H]1NC(C)=O`, the CC50 at 48 h was > 200 µM.
In the case of `CCC(CC)O[C@@H]1C=C(C(=O)O)C[C@H](NC/C=C/c2ccc(N(C)C)cc2)[C@H]1NC(C)=O`, the CC50 at 48 h is reported as > 200 µM.
In the case of `CCC(CC)O[C@@H]1C=C(C(=O)O)C[C@H](NC(=O)/C=C/c2ccc(C)cc2)[C@H]1NC(C)=O`, the CC50 at 48 h is reported as > 200 µM.
In the case of `CCC(CC)O[C@@H]1C=C(C(=O)O)C[C@H](NS(=O)(=O)c2ccc(C(C)(C)C)cc2)[C@H]1NC(C)=O`, the CC50 at 48 h is reported as > 200 µM.
In the case of `CCC(CC)O[C@@H]1C=C(C(=O)O)C[C@H](NS(=O)(=O)c2ccc3ccccc3c2)[C@H]1NC(C)=O`, the CC50 at 48 h is reported as > 200 µM.
With `CCC(CC)O[C@@H]1C=C(C(=O)O)C[C@H](NCc2cccc(F)c2)[C@H]1NC(C)=O` the CC50 at 48 h was > 200 µM.
With `CCC(CC)O[C@@H]1C=C(C(=O)O)C[C@H](NS(=O)(=O)c2ccc(-c3ccccc3)cc2)[C@H]1NC(C)=O` the CC50 at 48 h was > 200 µM.

Tested on: Influenza A virus
Test: Antiviral activity against Influenza A virus (A/goose/Jiangsu/1306/2014 (H5N8)) group-1 infected in chicken embryo fibroblast assessed as reduction in viral infection preincubated for 1 hrs followed by fibroblast infection and measured after 72 hrs by hemagglutination titre method
Type: functional, organism-based
Conditions: not given
`CCC(CC)O[C@@H]1C=C(C(=O)O)C[C@H](NCc2ccc(F)cc2)[C@H]1NC(C)=O` showed an IC50 of 0.52 µM.
With `CCC(CC)O[C@@H]1C=C(C(=O)O)C[C@H](NCc2cccc(-c3ccsc3)c2)[C@H]1NC(C)=O` the IC50 was 0.056 µM.
For `CCC(CC)O[C@@H]1C=C(C(=O)O)C[C@H](NC/C=C/c2ccc(N(C)C)cc2)[C@H]1NC(C)=O`, the IC50 was 0.88 µM.
Work on `CCC(CC)O[C@@H]1C=C(C(=O)O)C[C@H](NC(=O)/C=C/c2ccc(C)cc2)[C@H]1NC(C)=O` yielded an IC50 of 4.76 µM.
`CCC(CC)O[C@@H]1C=C(C(=O)O)C[C@H](NS(=O)(=O)c2ccc3ccccc3c2)[C@H]1NC(C)=O` gave an IC50 of 3.23 µM.
`CCC(CC)O[C@@H]1C=C(C(=O)O)C[C@H](NCc2cccc(F)c2)[C@H]1NC(C)=O` gave an IC50 of 0.49 µM.
In the case of `CCC(CC)O[C@@H]1C=C(C(=O)O)C[C@H](NS(=O)(=O)c2ccc(-c3ccccc3)cc2)[C@H]1NC(C)=O`, the IC50 is reported as 6.79 µM.
